Test results: ChEMBL document CHEMBL1142664, “Synthesis and biological evaluation of a new series of 2,3,5-substituted [1,2,4]-thiadiazoles as modulators of adenosine A1 receptors and their molecular mechanism of action” (J Med Chem, 2005)

Assays:
[1] = target: T1, Adenosine receptor A1 (Homo sapiens) (UniProt P30542); experiment: Inhibition of [3H]DPCPX binding to human Adenosine A1 receptor at 10e-6 M
T1 sequence (whole entry): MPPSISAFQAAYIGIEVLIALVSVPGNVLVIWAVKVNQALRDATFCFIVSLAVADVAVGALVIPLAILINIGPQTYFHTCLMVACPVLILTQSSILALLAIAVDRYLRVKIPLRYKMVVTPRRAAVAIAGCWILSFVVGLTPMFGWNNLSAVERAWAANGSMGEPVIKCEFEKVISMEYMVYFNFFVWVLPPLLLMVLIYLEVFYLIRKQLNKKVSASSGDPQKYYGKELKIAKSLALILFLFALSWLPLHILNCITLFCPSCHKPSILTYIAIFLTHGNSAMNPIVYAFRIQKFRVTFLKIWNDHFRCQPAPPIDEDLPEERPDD
In short: (§1)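 Human A1 receptors expressed in CHO-cell membranes, incubated 60 min at 25 °C in 50 mM Tris-HCl (pH 7.4) with the compound at a fixed concentration. Conditions were [3H]CCPA ~1.0 nM with 20 µg protein, or [3H]DPCPX ~1.6 nM with 10 µg protein. Nonspecific binding was defined with 10 µM DPCPX, and samples were filtered and counted. Results are % specific binding remaining, as means of three experiments in duplicate.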

[2] = target: T1, Adenosine receptor A1 (Homo sapiens); experiment: Inhibition of [3H]CCPA binding to human Adenosine A1 receptor at 10e-7 M; in short: as §1
[3] = target: T1, Adenosine receptor A1 (Homo sapiens); experiment: Inhibition of [3H]CCPA binding to human Adenosine A1 receptor at 10e-6 M; in short: as §1
[4] = target: T1, Adenosine receptor A1 (Homo sapiens); experiment: Dissociation half life of [3H]CCPA binding to Adenosine A1 receptor
In short: (§2)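 Kinetics on membranes (30 µg) from CHO cells expressing recombinant human A1 receptors, using [3H]CCPA at 1 nM, with or without compound. Association was started by adding membranes to the radioligand. For dissociation, membranes were preloaded with radioligand for 60 min at 25 °C, then 100 µM 8-cyclopentyltheophylline was added. Bound ligand was separated by GF/B filtration and counted by scintillation; t1/2 and rate constants were derived.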

[5] = target: T1, Adenosine receptor A1 (Homo sapiens); experiment: Dissociation constant for [3H]-CCPA binding to Adenosine A1 receptor in the presence of compound; in short: as §2
[6] = target: T1, Adenosine receptor A1 (Homo sapiens); experiment: Association half life for [3H]CCPA binding to Adenosine A1 receptor in the presence of compound; in short: as §2
[7] = target: T1, Adenosine receptor A1 (Homo sapiens); experiment: Association constant for [3H]CCPA binding to Adenosine A1 receptor in the presence of compound; in short: as §2
[8] = target: T1, Adenosine receptor A1 (Homo sapiens); experiment: Dissociation half life for [3H]CCPA binding to Adenosine A1 receptor in the presence of compound; in short: as §2
[9] = target: T1, Adenosine receptor A1 (Homo sapiens); experiment: Association half life for [3H]-CCPA binding to Adenosine A1 receptor in the presence of compound; in short: as §2

SMILES | Specific binding [1] | Specific binding [2] | Specific binding [3] | T1/2 [4] | Koff [5] | T1/2 [6] | k on [7] | T1/2 [8] | T1/2 [9]
Cc1cccc(-n2s/c(=N\c3ccccc3)nc2-c2ccccc2)c1 | 107% | 96% | 89% | – | – | – | – | – | –
Cc1cccc(-n2s/c(=N\Cc3ccccc3)nc2-c2ccccc2)c1 | 116% | 99% | 66% | – | – | – | – | – | –
c1ccc(/N=c2/nc(-c3ccccc3)n(-c3ccccc3)s2)cc1 | 106% | 104% | 66% | – | – | – | – | – | –
Cc1cccc(-n2s/c(=N/CCCO)nc2-c2ccccc2)c1 | 142% | 97% | 29% | – | – | – | – | – | –
c1ccc(C/N=c2\nc(-c3ccccc3)n(-c3ccccc3)s2)cc1 | 124% | 101% | 43% | – | – | – | – | – | –
CCCC/N=c1/nc(-c2ccccc2)n(-c2cccc(C)c2)s1 | 114% | 99% | 36% | – | – | – | – | – | –
OCCC/N=c1/nc(-c2ccccc2)n(-c2ccccc2)s1 | 127% | 106% | 27% | – | – | – | – | – | –

Continued, values first:

Specific binding [1] | Specific binding [2] | Specific binding [3] | T1/2 [4] | Koff [5] | T1/2 [6] | k on [7] | T1/2 [8] | T1/2 [9] | SMILES
125% | 100% | 24% | – | – | – | – | – | – | CC/N=c1/nc(-c2ccccc2)n(-c2cccc(C)c2)s1
134% | 99% | 20% | – | – | – | – | – | – | CC/N=c1/nc(-c2ccccc2)n(-c2ccccc2)s1
132% | 96% | 23% | – | – | – | – | – | – | C/N=c1/nc(-c2ccccc2)n(-c2cccc(C)c2)s1
123% | 100% | 25% | 12 min | 0.000967 s⁻¹ | 2.9 min | 4.17e+06 M⁻¹ s⁻¹ | – | – | c1ccc(-c2n/c(=N/C3CCCC3)sn2-c2ccccc2)cc1
126% | 101% | 27% | – | – | – | – | – | – | CCCC/N=c1/nc(-c2ccccc2)n(-c2ccccc2)s1
126% | 97% | 23% | – | – | – | – | – | – | CC(C)/N=c1/nc(-c2ccccc2)n(-c2ccccc2)s1
135% | 98% | 26% | – | – | – | – | – | – | CCC/N=c1/nc(-c2ccccc2)n(-c2ccccc2)s1
121% | 100% | 29% | – | – | – | – | – | – | Cc1cccc(-n2s/c(=N\C(C)C)nc2-c2ccccc2)c1
122% | 97% | 16% | – | 0.000933 s⁻¹ | – | 5.83e+06 M⁻¹ s⁻¹ | 12.4 min | 2 min | C/N=c1\nc(C2C=CC=CC2)n(C2C=CC=CC2)s1 (configuration not stated)
101% | 96% | 35% | – | – | – | – | – | – | Cc1cccc(-n2s/c(=N/C3CCCC3)nc2-c2ccccc2)c1
126% | 97% | 29% | – | – | – | – | – | – | CCC/N=c1/nc(-c2ccccc2)n(-c2cccc(C)c2)s1
